ChEMBL document CHEMBL1275530, “Aspergillus fumigatus forms biofilms with reduced antifungal drug susceptibility on bronchial epithelial cells” (2008)
Values after ≈ are worked out from the molar mass of the structure shown. *1 amine or outer side, *2 acyl side, *3 side chain or, on linkers, in order; H or OH if unused. Where a SMILES comes first, the peptide text is derived from it. Bridges are numbered along the chain shown (N, C = ends). [ ]: non-standard residue; d: D form. The star is where a group is joined. hTyr(3S-OH,4S-OH,3'-OSO3H) = N[C@H](C(=O)O)[C@H](O)[C@@H](O)c1ccc(O)c(OS(=O)(=O)O)c1; Orn(4R-OH,5R-OH) = O=C([C@H](C[C@@H](O)[C@@H](O)N[*:3])N[*:1])[*:2]; Pro(3S-OH,4S-Me) = C[C@H]1CN[C@H](C(=O)O)[C@H]1O; X1 = CCCCCOc1ccc(-c2cc(-c3ccc(C(=O)*)cc3)no2)cc1; Gln(3R-OH) = NC(=O)C[C@@H](O)[C@H](N)C(=O)O; Hyp = O=C(O)[C@@H]1C[C@@H](O)CN1

What was measured:
Format in all cases: functional
[1] = test system: Aspergillus fumigatus; test: Antifungal activity against Aspergillus fumigatus ATCC 9197 grown as biofilm on CFBE41o cell after 24 to 48 hrs by XTT assay
In short: (§1)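 Biofilm grown in PS 96-well plates on confluent 16HBE14o− (1) or CFBE41o− (2) cells on fibronectin/collagen coating. Conidia (10^6/ml) in MEM plus 10% FCS adhered 2 h at 37°C, 5% CO2. Drugs were added after 24–48 h of biofilm growth and incubated another 24 h and 48 h. Sessile MIC was read by XTT as 50% (MIC-2) or 90% (MIC-1) inhibition of metabolic activity versus drug-free control. CFU were also plated. Three repeats.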

[2] = test system: Aspergillus fumigatus; test: Antifungal activity against Aspergillus fumigatus ATCC 9197 grown as planktonic cell on CFBE41o cell after 48 hrs by broth microdilution method; details: ATCC 9197, 48 h
In short: (§2)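 CLSI M38-A broth microdilution on planktonic conidia, with drugs added at once and end points read at 24 h and 48 h. Ranges in μg/ml: AMB 0.06 to 32; liposomal AMB, voriconazole, posaconazole, itraconazole, caspofungin and micafungin 0.03 to 16. Inoculum was the same as in the XTT assay. Three repeats.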

[3] = test system: Aspergillus fumigatus; test: Antifungal activity against Aspergillus fumigatus ATCC 9197 grown as planktonic cell on 16HBE cell after 48 hrs by broth microdilution method; details: ATCC 9197, 48 h; in short: as §2
[4] = test system: Aspergillus fumigatus; test: Antifungal activity against Aspergillus fumigatus ATCC 9197 grown as biofilm on 16HBE cell after 24 to 48 hrs by XTT assay; in short: as §1
[5] = test system: Aspergillus fumigatus; test: Antifungal activity against Aspergillus fumigatus ATCC 9197 grown as planktonic cell on polystyrene after 48 hrs by broth microdilution method; details: ATCC 9197, 48 h; in short: as §2
[6] = test system: Aspergillus fumigatus; test: Antifungal activity against Aspergillus fumigatus ATCC 9197 grown as biofilm on polystyrene after 24 to 48 hrs by XTT assay
In short: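 Biofilm was formed on polystyrene without epithelial cells, starting from 10^6 conidia/ml in MEM plus 10% FCS. Drugs were added after 24–48 h of biofilm growth. After a further 24 h and 48 h, XTT reduction gave MICs at 50% and 90% inhibition of metabolic activity relative to a drug-free control.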

SMILES | MIC50 [1] | MIC90 [1] | MIC50 [2] | MIC90 [2] | MIC50 [3] | MIC90 [3] | MIC50 [4] | MIC90 [4] | MIC50 [5] | MIC90 [5] | MIC50 [6] | MIC90 [6]
CC[C@H](C)C[C@H](C)CCCCCCCCC(=O)N[C@H]1C[C@@H](O)[C@@H](NCCN)NC(=O)[C@@H]2[C@@H](O)CCN2C(=O)[C@H]([C@H](O)CCN)NC(=O)[C@H]([C@H](O)[C@@H](O)c2ccc(O)cc2)NC(=O)[C@@H]2C[C@@H](O)CN2C(=O)[C@H]([C@@H](C)O)NC1=O [CASPOFUNGIN] | > 8 µg/mL | > 8 µg/mL | 0.5 µg/mL (≈ 0.457 µM) | 1 µg/mL (≈ 0.915 µM) | 0.5 µg/mL (≈ 0.457 µM) | 1 µg/mL (≈ 0.915 µM) | > 8 µg/mL | > 8 µg/mL | – | – | – | –
CCC(C)n1ncn(-c2ccc(N3CCN(c4ccc(OCC5COC(Cn6cncn6)(c6ccc(Cl)cc6Cl)O5)cc4)CC3)cc2)c1=O (stereo unspecified) [ITRACONAZOLE] | 1 µg/mL (≈ 1.42 µM) | 2 µg/mL (≈ 2.83 µM) | 0.125 µg/mL (≈ 0.177 µM) | 0.25 µg/mL (≈ 0.354 µM) | 0.125 µg/mL (≈ 0.177 µM) | 0.25 µg/mL (≈ 0.354 µM) | 1 µg/mL (≈ 1.42 µM) | 1 µg/mL (≈ 1.42 µM) | 0.5 µg/mL (≈ 0.709 µM) | 1 µg/mL (≈ 1.42 µM) | 2 µg/mL (≈ 2.83 µM) | 4 µg/mL (≈ 5.67 µM)
CC[C@@H]([C@H](C)O)n1ncn(-c2ccc(N3CCN(c4ccc(OC[C@@H]5CO[C@@](Cn6cncn6)(c6ccc(F)cc6F)C5)cc4)CC3)cc2)c1=O [POSACONAZOLE] | 1 µg/mL (≈ 1.43 µM) | 2 µg/mL (≈ 2.85 µM) | 0.125 µg/mL (≈ 0.178 µM) | 0.125 µg/mL (≈ 0.178 µM) | 0.125 µg/mL (≈ 0.178 µM) | 0.125 µg/mL (≈ 0.178 µM) | 1 µg/mL (≈ 1.43 µM) | 1 µg/mL (≈ 1.43 µM) | – | – | – | –
C[C@@H](c1ncncc1F)[C@](O)(Cn1cncn1)c1ccc(F)cc1F [VORICONAZOLE] | 1 µg/mL (≈ 2.86 µM) | 2 µg/mL (≈ 5.73 µM) | 0.125 µg/mL (≈ 0.358 µM) | 0.125 µg/mL (≈ 0.358 µM) | 0.125 µg/mL (≈ 0.358 µM) | 0.125 µg/mL (≈ 0.358 µM) | 1 µg/mL (≈ 2.86 µM) | 1 µg/mL (≈ 2.86 µM) | – | – | – | –

Now from value to compound:

MIC50 [1] | MIC90 [1] | MIC50 [2] | MIC90 [2] | MIC50 [3] | MIC90 [3] | MIC50 [4] | MIC90 [4] | MIC50 [5] | MIC90 [5] | MIC50 [6] | MIC90 [6] | SMILES
4 µg/mL (≈ 4.33 µM) | 8 µg/mL (≈ 8.66 µM) | 0.5 µg/mL (≈ 0.541 µM) | 1 µg/mL (≈ 1.08 µM) | 0.5 µg/mL (≈ 0.541 µM) | 1 µg/mL (≈ 1.08 µM) | 2 µg/mL (≈ 2.16 µM) | 4 µg/mL (≈ 4.33 µM) | 1 µg/mL (≈ 1.08 µM) | 1 µg/mL (≈ 1.08 µM) | 8 µg/mL (≈ 8.66 µM) | 16 µg/mL (≈ 17.3 µM) | C[C@@H]1[C@H](O)[C@@H](C)/C=C/C=C/C=C/C=C/C=C/C=C/C=C/[C@H](O[C@@H]2O[C@H](C)[C@@H](O)[C@H](N)[C@@H]2O)C[C@@H]2O[C@](O)(C[C@@H](O)C[C@@H](O)[C@H](O)CC[C@@H](O)C[C@@H](O)CC(=O)O[C@H]1C)C[C@H](O)[C@H]2C(=O)O [AMPHOTERICIN B]
> 8 µg/mL | > 8 µg/mL | 0.5 µg/mL (≈ 0.394 µM) | 1 µg/mL (≈ 0.787 µM) | 0.5 µg/mL (≈ 0.394 µM) | 1 µg/mL (≈ 0.787 µM) | > 8 µg/mL | > 8 µg/mL | – | – | – | – | CCCCCOc1ccc(-c2cc(-c3ccc(C(=O)N[C@H]4C[C@@H](O)[C@@H](O)NC(=O)[C@@H]5[C@@H](O)[C@@H](C)CN5C(=O)[C@H]([C@H](O)CC(N)=O)NC(=O)[C@H]([C@H](O)[C@@H](O)c5ccc(O)c(OS(=O)(=O)O)c5)NC(=O)[C@@H]5C[C@@H](O)CN5C(=O)[C@H]([C@@H](C)O)NC4=O)cc3)no2)cc1 [MICAFUNGIN] (X1-[Orn(4R-OH,5R-OH)]T[Hyp][hTyr(3S-OH,4S-OH,3'-OSO3H)][Gln(3R-OH)][Pro(3S-OH,4S-Me)]; lactam 1-C)
